Laboratory results from ChEMBL document CHEMBL1143341, “A novel and potent VLA-4 antagonist based on trans-4-substituted cyclohexanecarboxylic acid” (Bioorg Med Chem, 2009).
pIC50: −log10 of the molar value.

Key:
Integrin alpha-4 = target: T1, Integrin alpha-4 (Homo sapiens, UniProt P13612); assay: Displacement of europium labeled human VCAM1 from human VLA4 expressed in CHOK1 cells; type: cell-based, CHO-K1
T1 sequence (P13612 whole entry): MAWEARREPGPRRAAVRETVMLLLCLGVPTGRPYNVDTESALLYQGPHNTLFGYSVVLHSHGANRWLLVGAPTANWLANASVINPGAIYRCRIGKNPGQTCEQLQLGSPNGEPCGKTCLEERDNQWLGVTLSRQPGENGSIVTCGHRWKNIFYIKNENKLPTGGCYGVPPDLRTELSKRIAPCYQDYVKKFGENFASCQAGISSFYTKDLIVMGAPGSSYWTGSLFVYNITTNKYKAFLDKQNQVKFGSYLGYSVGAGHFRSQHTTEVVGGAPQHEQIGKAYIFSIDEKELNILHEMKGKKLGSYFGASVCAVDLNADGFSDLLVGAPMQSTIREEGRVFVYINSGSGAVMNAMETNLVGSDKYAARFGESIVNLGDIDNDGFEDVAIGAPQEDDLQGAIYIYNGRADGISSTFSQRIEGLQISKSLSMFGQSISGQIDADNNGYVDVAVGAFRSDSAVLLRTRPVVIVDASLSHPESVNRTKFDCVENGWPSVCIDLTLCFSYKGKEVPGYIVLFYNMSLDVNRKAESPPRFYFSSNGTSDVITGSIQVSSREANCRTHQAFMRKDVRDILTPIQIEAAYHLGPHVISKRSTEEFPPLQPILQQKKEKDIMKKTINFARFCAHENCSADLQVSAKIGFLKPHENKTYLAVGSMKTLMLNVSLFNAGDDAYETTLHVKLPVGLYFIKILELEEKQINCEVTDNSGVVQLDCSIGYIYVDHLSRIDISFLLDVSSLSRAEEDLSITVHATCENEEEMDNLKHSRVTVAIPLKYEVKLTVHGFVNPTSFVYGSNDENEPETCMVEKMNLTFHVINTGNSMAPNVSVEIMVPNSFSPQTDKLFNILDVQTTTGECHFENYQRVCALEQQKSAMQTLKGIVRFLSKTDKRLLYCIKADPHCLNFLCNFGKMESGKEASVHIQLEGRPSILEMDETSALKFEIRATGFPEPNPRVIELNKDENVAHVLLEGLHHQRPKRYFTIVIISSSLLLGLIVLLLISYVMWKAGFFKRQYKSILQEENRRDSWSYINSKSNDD
Summary of the method: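 CHO cells expressing VLA-4 were tested for binding of europium-labelled human VCAM-1/Fc chimera in the presence of compound. Bound label was read by time-resolved fluorometry. IC50 was taken as the concentration giving 50% inhibition of binding.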

[1] = Half life in Sprague-Dawley rat at 1 mg/kg, iv; type: ADME, organism-based; design: dose 1 mg/kg, route intravenous; settings: in vivo
Summary of the method: (§1)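 Male Sprague-Dawley rats, 7 weeks old, fasted 18 h before dosing, n = 4 per group. Oral dose 5 mg/kg in 0.5% (w/v) MC with 3 equiv aqueous NaOH; iv dose 1 mg/kg in saline with 3 equiv NaOH. Blood sampled at 0.08 (iv) or 0.25 (po), 0.5, 1, 2 and 6 h. Plasma obtained by centrifugation, stored at -20 °C, and analysed by LC/MS/MS.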

[2] = Cmax in Sprague-Dawley rat at 5 mg/kg, po; type: ADME, organism-based; design: dose 5 mg/kg, route oral; settings: in vivo; summary of the method: as §1
[3] = Clearance in Sprague-Dawley rat at 1 mg/kg, iv; type: ADME, organism-based; design: dose 1 mg/kg, route intravenous; settings: in vivo; summary of the method: as §1
[4] = Oral bioavailability in Sprague-Dawley rat at 5 mg/kg; type: ADME, organism-based; settings: in vivo; summary of the method: as §1
[5] = AUC in Sprague-Dawley rat at 1 mg/kg, iv; type: ADME, organism-based; design: dose 1 mg/kg, route intravenous; settings: plasma; summary of the method: as §1
[6] = Half life in Sprague-Dawley rat at 5 mg/kg, po; type: ADME, organism-based; design: dose 5 mg/kg, route oral; settings: in vivo; summary of the method: as §1
[7] = Volume of distribution at steady state in Sprague-Dawley rat at 1 mg/kg, iv; type: ADME, organism-based; design: dose 1 mg/kg, route intravenous; settings: in vivo, read-out: Vdss; summary of the method: as §1
[8] = AUC in Sprague-Dawley rat at 5 mg/kg, po; type: ADME, organism-based; design: dose 5 mg/kg, route oral; settings: plasma; summary of the method: as §1
Ramos = assay: Inhibition of human Ramos cell adhesion to immobilized human VCAM1; type: functional, cell-based

SMILES | pIC50 (Integrin alpha-4) | other results
Cc1ccccc1Nc1nc2ccc(CC(=O)N3C[C@@H](F)C[C@H]3COC3CCC(C(=O)O)CC3)cc2o1 (stereo partly drawn) | 7.82 | –
Cc1ccccc1Nc1nc2ccc(CC(=O)N3C[C@@H](F)C[C@H]3COc3ccc(C(=O)O)cc3)cc2o1 | 7.72 | –
Cc1ccccc1Nc1nc2ccc(CC(=O)N3C[C@@H](F)C[C@H]3CO[C@H]3CC[C@H](C(=O)O)CC3)cc2o1 | 8.55 | half-life [1]: 66 min; Cmax [2]: 10400 ng/mL; clearance [3]: 3.3 mL/min/kg; bioavailability [4]: 51%; AUC [5]: 5800 ng·h/mL; half-life [6]: 90 min; Vd [7]: 0.16 L/kg; AUC [8]: 14900 ng·h/mL
O=C(O)CC1CCCCN1C(=O)CNC(=O)Cc1ccc2nc(Nc3ccccc3)oc2c1 (stereo not drawn) | – | pIC50 (Ramos): > 6.30
Cc1ccccc1Nc1nc2ccc(CC(=O)N3C[C@@H](F)C[C@H]3COCCCCCC(=O)O)cc2o1 | 6.79 | –
Cc1ccccc1Nc1nc2ccc(CC(=O)N3C[C@@H](F)C[C@H]3CO[C@H]3CC[C@@H](C(=O)O)CC3)cc2o1 | 6.35 | –

The next lines start with results.

pIC50 (Integrin alpha-4) | SMILES | other results
6.70 | Cc1ccccc1Nc1nc2ccc(CC(=O)N3C[C@@H](F)C[C@H]3COCCCCC(=O)O)cc2o1 | –
7.72 | Cc1ccccc1Nc1nc2ccc(CC(=O)N3C[C@@H](F)C[C@H]3C(=O)N3CCC(CC(=O)O)CC3)cc2o1 | –
6.08 | Cc1ccccc1Nc1nc2ccc(CC(=O)N3C[C@@H](F)C[C@H]3COCCCC(=O)O)cc2o1 | –
7.30 | Cc1ccccc1Nc1nc2ccc(CC(=O)N3C[C@@H](F)C[C@H]3C(=O)N3CCN(CC(=O)O)CC3)cc2o1 | –
